Data reported in ChEMBL document CHEMBL1833949, “High affinity sialoside ligands of myelin associated glycoprotein” (Bioorg Med Chem Lett, 2011).
pIC50, pKd: −log10 of the molar value.

What was measured:
[1] = molecular target: T1, Myelin-associated glycoprotein (Homo sapiens, UniProt P20916); experiment: Binding affinity to MAG
T1 sequence (P20916 whole entry): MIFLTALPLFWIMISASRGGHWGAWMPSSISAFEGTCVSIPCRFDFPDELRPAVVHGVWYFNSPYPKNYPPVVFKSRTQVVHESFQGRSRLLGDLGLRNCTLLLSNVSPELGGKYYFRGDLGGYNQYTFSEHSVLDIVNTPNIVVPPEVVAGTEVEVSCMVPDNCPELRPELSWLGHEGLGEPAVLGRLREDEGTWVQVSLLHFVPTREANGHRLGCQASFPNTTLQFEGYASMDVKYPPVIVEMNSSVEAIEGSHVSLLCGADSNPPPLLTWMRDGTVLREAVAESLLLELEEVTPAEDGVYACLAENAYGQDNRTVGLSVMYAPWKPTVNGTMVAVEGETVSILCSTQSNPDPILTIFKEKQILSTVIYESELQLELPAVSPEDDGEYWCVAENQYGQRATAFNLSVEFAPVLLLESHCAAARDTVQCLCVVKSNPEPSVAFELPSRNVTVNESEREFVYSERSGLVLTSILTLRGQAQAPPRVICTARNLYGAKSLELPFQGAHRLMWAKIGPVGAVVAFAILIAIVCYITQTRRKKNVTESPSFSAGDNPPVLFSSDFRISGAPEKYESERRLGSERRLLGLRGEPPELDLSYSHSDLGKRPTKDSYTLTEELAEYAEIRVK
Method in brief: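 Competitive inhibition of MAG-Fc chimera binding to a polymeric ligand adsorbed in microplate wells, run in triplicate. Each compound was assayed three times on separate days, alongside at least one other compound, and the IC50 reported as mean and standard deviation. Apparent Kd values were calculated from IC50 against a reference ligand whose Kd was measured by isothermal titration calorimetry.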

[2] = molecular target: T1, Myelin-associated glycoprotein; experiment: Binding affinity to wild type MAG at 400 uM by Isothermal titration calorimetry
[3] = molecular target: T1, Myelin-associated glycoprotein; experiment: Inhibition of MAG -Fc chimera expressed in CHO cells using NeuAc alpha2-3Galbeta1-4GlcNAc-R coupled biotinylated polyacrylamide after 30 mins by ELISA; format: cell-based
Method in brief: (§1)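 Each compound was run in triplicate and assayed on three separate days, each time alongside at least one other compound to check for drift. IC50 is the mean and standard deviation of the three separate assays.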

[4] = molecular target: T1, Myelin-associated glycoprotein; experiment: Inhibition of MAG
Method in brief: as §1, with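 “Competition format: MAG-Fc chimera binding to a polymeric ligand adsorbed on plate wells, with the inhibitor titrated to give IC50. Each” for “Each”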

Structure (SMILES)	pKd [2]	pIC50 [3]	pIC50 [4]	pKd [1]
CC(=O)N[C@H]1[C@H]([C@H](O)[C@H](O)CNC(=O)c2ccccc2)O[C@@](O[C@H]2[C@@H](O)[C@@H](CO)O[C@@H](O[C@H]3[C@@H](O)[C@@H](CO)O[C@@H](OCC[Si](C)(C)C)[C@@H]3O)[C@@H]2O)(C(=O)O)C[C@@H]1O				4.49
COC(=O)[C@@H](NC(C)=O)[C@@H](C)O[C@H]1O[C@H](CO[C@]2(C(=O)O)C[C@H](O)[C@@H](NC(C)=O)[C@H]([C@H](O)[C@H](O)CO)O2)[C@H](O)[C@H](O[C@@H]2O[C@H](CO)[C@H](O)[C@H](O)[C@H]2O)[C@H]1NC(C)=O	4.89	5.10		
COC(=O)[C@@H](NC(C)=O)[C@@H](C)O[C@H]1O[C@H](CO)[C@H](O)[C@H](O[C@@H]2O[C@H](CO)[C@H](O)[C@H](O[C@]3(C(=O)O)C[C@H](O)[C@@H](NC(C)=O)[C@H]([C@H](O)[C@H](O)CNC(=O)c4ccccc4)O3)[C@H]2O)[C@H]1NC(C)=O	6.00	6.19		
CC(=O)N[C@H]1[C@H](OCC[Si](C)(C)C)O[C@H](CO)[C@H](O)[C@@H]1O[C@@H]1O[C@H](CO)[C@H](O)[C@H](O[C@]2(C(=O)O)C[C@H](O)[C@@H](NC(C)=O)[C@H]([C@H](O)[C@H](O)CO)O2)[C@H]1O				3.74
O=C(CF)N[C@H]1[C@H]([C@H](O)[C@H](O)CNC(=O)c2ccccc2)O[C@@](OCc2cccc(F)c2F)(C(=O)O)C[C@@H]1O				6.30
COC(=O)[C@@H](NC(C)=O)[C@@H](C)O[C@H]1O[C@H](CO)[C@H](O)[C@H](O[C@@H]2O[C@H](CO)[C@H](O)[C@H](O[C@]3(C(=O)O)C[C@H](O)[C@@H](NC(C)=O)[C@H]([C@H](O)[C@H](O)CO)O3)[C@H]2O)[C@H]1NC(C)=O	5.72	5.92		
CC(=O)N[C@H]1[C@@H](O[C@H](C)[C@H](N)C(=O)O)O[C@H](CO)[C@H](O)[C@@H]1O[C@@H]1O[C@H](CO)[C@H](O)[C@H](O[C@]2(C(=O)O)C[C@H](O)[C@@H](NC(C)=O)[C@H]([C@H](O)[C@H](O)CO)O2)[C@H]1O			5.92	
CC(=O)N[C@@H]1[C@@H](O[C@@H]2O[C@H](CO)[C@H](O)[C@H](O[C@]3(C(=O)O)C[C@H](O)[C@@H](NC(C)=O)[C@H]([C@H](O)[C@H](O)CO)O3)[C@H]2O)[C@@H](O)[C@@H](CO)O[C@H]1Sc1ccc(C)cc1			3.57	
COC(=O)[C@@H](NC(C)=O)[C@@H](C)O[C@H]1O[C@H](CO)[C@H](O)[C@H](O[C@@H]2O[C@H](CO)[C@H](O)[C@H](O[C@]3(C(=O)O)C[C@H](O)[C@@H](NC(C)=O)[C@H]([C@H](O)[C@H](O)CNC(=O)c4ccc(Cl)cc4)O3)[C@H]2O)[C@H]1NC(C)=O	6.00	6.21		
COC(=O)[C@@H](NC(C)=O)[C@@H](C)O[C@H]1O[C@H](CO[C@]2(C(=O)O)C[C@H](O)[C@@H](NC(C)=O)[C@H]([C@H](O)[C@H](O)CNC(=O)c3ccc(Cl)cc3)O2)[C@H](O)[C@H](O[C@@H]2O[C@H](CO)[C@H](O)[C@H](O)[C@H]2O)[C@H]1NC(C)=O	6.00	6.19		
CC(=O)N[C@H]1[C@@H](OCc2ccccc2)O[C@H](CO)[C@H](O)[C@@H]1O[C@@H]1O[C@H](CO)[C@H](O)[C@H](O[C@]2(C(=O)O)C[C@H](O)[C@@H](NC(C)=O)[C@H]([C@H](O)[C@H](O)CO)O2)[C@H]1O			4.28	

The next lines start with results.

pKd [2]	pIC50 [3]	pIC50 [4]	Structure (SMILES)	pKd [1]
6.89	7.10		COC(=O)[C@@H](NC(C)=O)[C@@H](C)O[C@H]1O[C@H](CO)[C@H](O)[C@H](O[C@@H]2O[C@H](CO)[C@H](O)[C@H](O[C@]3(C(=O)O)C[C@H](O)[C@@H](NC(C)=O)[C@H]([C@H](O)[C@H](O)CNC(=O)c4ccc(F)cc4)O3)[C@H]2O)[C@H]1NC(C)=O	
6.32	6.52		COC(=O)[C@@H](NC(C)=O)[C@@H](C)O[C@H]1O[C@H](CO[C@]2(C(=O)O)C[C@H](O)[C@@H](NC(C)=O)[C@H]([C@H](O)[C@H](O)CO)O2)[C@H](O)[C@H](O[C@@H]2O[C@H](CO)[C@H](O)[C@H](O[C@]3(C(=O)O)C[C@H](O)[C@@H](NC(C)=O)[C@H]([C@H](O)[C@H](O)CNC(=O)c4ccc(F)cc4)O3)[C@H]2O)[C@H]1NC(C)=O	
7.82	8.05		COC(=O)[C@@H](NC(C)=O)[C@@H](C)O[C@H]1O[C@H](CO[C@]2(C(=O)O)C[C@H](O)[C@@H](NC(C)=O)[C@H]([C@H](O)[C@H](O)CNC(=O)c3ccc(F)cc3)O2)[C@H](O)[C@H](O[C@@H]2O[C@H](CO)[C@H](O)[C@H](O[C@]3(C(=O)O)C[C@H](O)[C@@H](NC(C)=O)[C@H]([C@H](O)[C@H](O)CO)O3)[C@H]2O)[C@H]1NC(C)=O	
5.75	5.96		COC(=O)[C@@H](NC(C)=O)[C@@H](C)O[C@H]1O[C@H](CO[C@]2(C(=O)O)C[C@H](O)[C@@H](NC(C)=O)[C@H]([C@H](O)[C@H](O)CNC(=O)c3ccc(F)cc3)O2)[C@H](O)[C@H](O[C@@H]2O[C@H](CO)[C@H](O)[C@H](O)[C@H]2O)[C@H]1NC(C)=O	
		6.52	CC(=O)N[C@H]1[C@@H](O[C@H](C)[C@H](N)C(=O)O)O[C@H](CO[C@]2(C(=O)O)C[C@H](O)[C@@H](NC(C)=O)[C@H]([C@H](O)[C@H](O)CO)O2)[C@H](O)[C@@H]1O[C@@H]1O[C@H](CO)[C@H](O)[C@H](O[C@]2(C(=O)O)C[C@H](O)[C@@H](NC(C)=O)[C@H]([C@H](O)[C@H](O)CO)O2)[C@H]1O	
